Source: ChEMBL document CHEMBL4699593, “Identification of 2,4-Disubstituted Imidazopyridines as Hemozoin Formation Inhibitors with Fast-Killing Kinetics and In Vivo Efficacy in the Plasmodium falciparum NSG Mouse Model” (J Med Chem, 2020)
≈ marks a conversion by molar mass, not a printed value. Calls of active or inactive are those of the source. No cut-off for these calls is given here.

Assays:
[1] = Aqueous solubility of compound in phosphate buffer saline at pH 6.5 incubated for 20 hrs under shaking condition by shake-flask method based HPLC-DAD analysis; assay type: physicochemical; settings: phosphate buffered saline
Outline: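 Equilibrium aqueous solubility was measured at pH 6.5 using a miniaturized shake-flask method.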

Plasmodium falciparum [2] = test: Antimalarial activity against asexual blood stage Plasmodium falciparum assessed as reduction in parasitemia by measuring log parasite reduction ratio at 10 times IC50; assay type: functional
Plasmodium falciparum [3] = test: Antimalarial activity against asexual blood stage Plasmodium falciparum assessed as time required to show 99.9% reduction of parasitemia at 10 times IC50; assay type: functional
Plasmodium falciparum [4] = test: Antimalarial activity against asexual schizont stage of Plasmodium falciparum NF54 measured after 24 hrs by [3H]hypoxanthine incorporation assay; assay type: functional, organism-based
Outline: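 Tested on a synchronized asexual blood-stage culture of P. falciparum, with IC50 determined separately for the ring and the schizont stage.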

Plasmodium berghei = test: Antiplasmodial activity against luciferase-expressing Plasmodium berghei sporozoites liver stage infected in human HepG2 cells expressing GFP-CD81 fusion protein incubated for 48 hrs by luciferase reporter gene based bioluminescence assay; assay type: functional, organism-based; settings: HepG2, 48 h
Outline: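 Liver-stage activity was measured in vitro with rodent P. berghei sporozoites. Values are the mean of 3 technical replicates from the luciferase assay; individual values varied less than 2×.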

Hemozoin = test: Inhibition of beta-hematin formation assessed as reduction in hemozoin formation incubated for 5 hrs by NP40 detergent-mediated assay
Outline: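 Synthetic hemozoin (β-hematin) formation is driven by the detergent Nonidet P-40. Pyridine is then added to detect unreacted hematin. IC50 is derived from this read-out.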

Plasmodium falciparum [5] = test: Antiplasmodial activity against early ring-stage synchronized Plasmodium falciparum assessed as decrease in hemozoin formation after 32 hrs by Giemsa-staining based haemocytometric counting method; assay type: functional, organism-based
[6] = Cmax in Balb/C mouse at 2 mg/kg, iv by LC-MS/MS analysis; assay type: ADME, organism-based; set-up: route intravenous, dose 2 mg/kg; settings: in vivo
Outline: (§1)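 Healthy Balb/c mice dosed i.v. or orally. Parameters come from non-compartmental analysis of compound concentration over time. […] Clearance is blood clearance (CL_b).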

[7] = Tmax in Balb/C mouse at 20 mg/kg, po by LC-MS/MS analysis; assay type: ADME, organism-based; settings: in vivo
Outline: (§2)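 Healthy Balb/c mice were given the compound i.v. or orally. Parameters come from non-compartmental analysis: AUC from 0 h to t_last, blood clearance, volume at steady state, terminal half-life, Tmax. Oral bioavailability F is derived from the i.v. and p.o. data.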

[8] = Terminal half life in Balb/C mouse at 2 mg/kg, iv by LC-MS/MS analysis; assay type: ADME, organism-based; settings: in vivo, read-out: beta t1/2 (converted); outline: as §2
[9] = Terminal half life in Balb/C mouse at 20 mg/kg, po by LC-MS/MS analysis; assay type: ADME, organism-based; settings: in vivo, read-out: beta t1/2 (converted); outline: as §2
[10] = AUC (0 to t) in Balb/C mouse at 2 mg/kg, iv by LC-MS/MS analysis; assay type: ADME, organism-based; set-up: dose 2 mg/kg; settings: in vivo; outline: as §1
[11] = Oral bioavailability in Balb/C mouse at 20 mg/kg by LC-MS/MS analysis; assay type: ADME, organism-based; settings: in vivo; outline: as §2
[12] = Ratio of unbound average drug concentration in Balb/c mouse at 20 mg/kg, po measured at 24 hrs to IC50 for antiplasmodial activity against multidrug-sensitive Plasmodium falciparum NF54 asexual blood stage assessed as reduction in parasite growth after 72 hrs by LDH assay; assay type: organism-based; settings: in vivo
[13] = Tmax in Plasmodium falciparum 3D70087/N9 infected NSG mouse at 15 mg/kg, po by LC-MS/MS analysis; assay type: ADME, organism-based; settings: in vivo
Outline: (§3)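 P. falciparum-infected NSG mice received escalating single oral doses of 1.5, 5, 15, 50 and 100 mg/kg.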

[14] = Tmax in Plasmodium falciparum 3D70087/N9 infected NSG mouse at 100 mg/kg, po by LC-MS/MS analysis; assay type: ADME, organism-based; settings: in vivo; outline: as §3
[15] = Cmax in Plasmodium falciparum 3D70087/N9 infected NSG mouse at 15 mg/kg, po by LC-MS/MS analysis; assay type: ADME, organism-based; set-up: route oral, dose 15 mg/kg; settings: in vivo
Outline: (§4)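 Oral (PO) dosing of NSG (NODscidIL2Rγnull) mice infected with P. falciparum. Cmax and AUC0–24 are taken from the infected-mouse PK analysis and are also expressed divided by dose.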

[16] = Cmax in Plasmodium falciparum 3D70087/N9 infected NSG mouse at 50 mg/kg, po by LC-MS/MS analysis; assay type: ADME, organism-based; set-up: route oral, dose 50 mg/kg; settings: in vivo; outline: as §4
[17] = Cmax in Plasmodium falciparum 3D70087/N9 infected NSG mouse at 200 mg/kg, po by LC-MS/MS analysis; assay type: ADME, organism-based; set-up: route oral, dose 200 mg/kg; settings: in vivo; outline: as §4
[18] = AUC (0 to 24 hrs) in Plasmodium falciparum 3D70087/N9 infected NSG mouse at 100 mg/kg, po by LC-MS/MS analysis; assay type: ADME, organism-based; set-up: time < 24 hr, route oral, dose 100 mg/kg; settings: in vivo; outline: as §4
[19] = AUC (0 to 24 hrs) in Plasmodium falciparum 3D70087/N9 infected NSG mouse at 200 mg/kg, po by LC-MS/MS analysis; assay type: ADME, organism-based; set-up: time < 24 hr, route oral, dose 200 mg/kg; settings: in vivo; outline: as §4
Plasmodium falciparum [20] = test: Antimalarial activity against Plasmodium falciparum 3D70087/N9 infected in NOD-SCID IL2Rgamma null mouse assessed as parasitemia at 100 mg/kg, po qd administered for 4 days measured on day 6 post-infection by microscopy based flow cytometry; assay type: functional, organism-based; settings: time 4.0 day
Plasmodium falciparum [21] = test: Antimalarial activity against asexual blood stage Plasmodium falciparum assessed as reduction in parasitemia by measuring lag time at 10 times IC50; assay type: functional
[22] = Dose normalized Cmax in Plasmodium falciparum 3D70087/N9 infected NSG mouse at 15 mg/kg, po by LC-MS/MS analysis; assay type: ADME, organism-based; settings: in vivo; outline: as §4
[23] = Dose normalized Cmax in Plasmodium falciparum 3D70087/N9 infected NSG mouse at 50 mg/kg, po by LC-MS/MS analysis; assay type: ADME, organism-based; settings: in vivo; outline: as §3
[24] = Dose normalized Cmax in Plasmodium falciparum 3D70087/N9 infected NSG mouse at 200 mg/kg, po by LC-MS/MS analysis; assay type: ADME, organism-based; settings: in vivo; outline: as §4
[25] = Dose normalized AUC (0 to 24 hrs) in Plasmodium falciparum 3D70087/N9 infected NSG mouse at 50 mg/kg, po by LC-MS/MS analysis; assay type: ADME, organism-based; settings: in vivo; outline: as §4
[26] = Dose normalized AUC (0 to 24 hrs) in Balb/c mouse at 20 mg/kg, po by LC-MS/MS analysis; assay type: ADME, organism-based; settings: in vivo; outline: as §1
[27] = Drug metabolism in mouse blood assessed as oxidation and glucuronidation by LC-MS/MS analysis; assay type: ADME, tissue-based
[28] = Lipophilicity, log D of compound at pH 6; assay type: physicochemical; settings: buffer
[29] = Tmax in Plasmodium falciparum 3D70087/N9 infected NSG mouse at 5 mg/kg, po by LC-MS/MS analysis; assay type: ADME, organism-based; settings: in vivo; outline: as §3
[30] = Tmax in Plasmodium falciparum 3D70087/N9 infected NSG mouse po by LC-MS/MS analysis; settings: in vivo

CN1CCN(CC2CCN(c3nccc4[nH]c(-c5cc(F)cc(F)c5)nc34)CC2)CC1
solubility thermodynamic at 20 h [1]: 200 µM (≈ 85.3 µg/mL) | Ratio (Plasmodium falciparum [2]): 4.9 | Time (Plasmodium falciparum [3]): 31 h | IC50 (Plasmodium falciparum [4]): 0.06 µM | IC50 (Plasmodium berghei): 14 µM | IC50 (Hemozoin): 24 µM | Activity (Plasmodium falciparum [5]): Active | Cmax [6]: 600 nM | Tmax [7]: 1.7 h | half-life [8]: 23.1 h | half-life [9]: 32.7 h | AUCt [10]: 2.42 µM·h | bioavailability [11]: 83% | Ratio [12]: 4.5 | Tmax [13]: 6 h | Tmax [14]: 1 h | Cmax [15]: 810 nM | Cmax [16]: 2840 nM | Cmax [17]: 2840 nM | AUC [18]: 5142 µM·min | AUC(0-t) at 24 h [19]: 51.7 µM·h | Activity (Plasmodium falciparum [20]): Below limit of detection | Time (Plasmodium falciparum [21]): 0 h | Cmax/dose [22]: 0.05 µM·kg/mg | Cmax/dose [23]: 0.06 µM·kg/mg | Cmax/dose [24]: 0.06 µM·kg/mg | AUC/dose [25]: 57 µM·kg·min/mg | AUC/dose [26]: 60 µM·kg·min/mg | Drug metabolism [27]: Metabolite_Detected | logD [28]: 0.4 | Tmax [29]: 2.5 h | Tmax [30]: 4 h
